{"source": "ChEMBL document CHEMBL1149693", "about": "“Selective reversible inhibition of human butyrylcholinesterase by aryl amide derivatives of phenothiazine” (Bioorg Med Chem, 2007)", "key": {"Cholinesterase": {"biological_target": "Cholinesterase (Homo sapiens, UniProt P06276)", "sequence (P06276 whole entry)": "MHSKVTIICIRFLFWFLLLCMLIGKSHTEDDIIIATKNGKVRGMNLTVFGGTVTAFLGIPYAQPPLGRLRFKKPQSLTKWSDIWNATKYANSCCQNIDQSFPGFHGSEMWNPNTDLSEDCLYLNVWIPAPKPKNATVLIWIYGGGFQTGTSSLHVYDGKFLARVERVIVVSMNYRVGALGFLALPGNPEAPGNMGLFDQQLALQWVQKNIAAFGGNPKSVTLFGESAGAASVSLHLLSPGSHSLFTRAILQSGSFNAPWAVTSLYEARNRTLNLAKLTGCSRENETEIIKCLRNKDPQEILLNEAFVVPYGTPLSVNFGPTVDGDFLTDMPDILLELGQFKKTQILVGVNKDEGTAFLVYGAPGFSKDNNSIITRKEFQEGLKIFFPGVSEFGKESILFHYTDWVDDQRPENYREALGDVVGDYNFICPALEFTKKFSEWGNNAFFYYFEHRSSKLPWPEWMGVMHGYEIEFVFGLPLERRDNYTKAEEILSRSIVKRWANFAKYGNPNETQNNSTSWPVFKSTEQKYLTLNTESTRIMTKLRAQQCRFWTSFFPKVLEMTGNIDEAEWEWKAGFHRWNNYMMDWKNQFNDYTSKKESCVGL", "experiment": "Inhibition of human plasma BuChE activity", "format": "cell-free", "outline": "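Modified Ellman assay with purified human serum BuChE (0.05 U) in 0.005% gelatin, buffered DTNB pH 8.0. Inhibitor in 50% aqueous acetonitrile (1.67% v/v final), 1:10 serial dilutions. Butyrylthiocholine 3 × 10^-5 to 1.6 × 10^-4 M. A412 read every 5 s for 1 min at 23 °C, at least triplicate. Ki from slope replot of Lineweaver–Burk lines (no inhibitor, two inhibitor levels).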"}, "[1]": {"biological_target": "Acetylcholinesterase (Homo sapiens) (UniProt P22303)", "sequence (P22303 whole entry)": "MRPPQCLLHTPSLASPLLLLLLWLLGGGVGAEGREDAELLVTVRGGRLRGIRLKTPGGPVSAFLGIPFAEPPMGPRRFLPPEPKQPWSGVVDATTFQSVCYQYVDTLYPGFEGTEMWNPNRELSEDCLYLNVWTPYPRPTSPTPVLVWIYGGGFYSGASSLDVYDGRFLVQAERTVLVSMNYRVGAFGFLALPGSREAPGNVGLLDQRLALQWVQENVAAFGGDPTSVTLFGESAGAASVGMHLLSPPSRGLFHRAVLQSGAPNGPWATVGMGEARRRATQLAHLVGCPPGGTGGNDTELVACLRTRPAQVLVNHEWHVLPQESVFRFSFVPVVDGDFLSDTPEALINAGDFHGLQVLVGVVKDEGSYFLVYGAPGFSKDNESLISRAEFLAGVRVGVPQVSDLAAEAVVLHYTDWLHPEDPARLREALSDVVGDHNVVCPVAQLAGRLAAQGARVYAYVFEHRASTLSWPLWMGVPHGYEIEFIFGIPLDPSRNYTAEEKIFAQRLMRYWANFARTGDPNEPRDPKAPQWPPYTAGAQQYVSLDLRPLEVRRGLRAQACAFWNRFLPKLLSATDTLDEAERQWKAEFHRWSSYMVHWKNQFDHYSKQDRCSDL", "experiment": "Inhibition of recombinant human AChE activity", "outline": "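Ellman-type assay with recombinant human AChE (0.03 U) in 0.005% gelatin and buffered DTNB pH 8.0. Inhibitor in 50% aqueous acetonitrile, tested as 1:10 serial dilutions. Acetylthiocholine 3 × 10^-5 to 1.6 × 10^-4 M. Absorbance at 412 nm every 5 s over 1 min, 23 °C, generally triplicate and averaged. Lineweaver–Burk plots with and without inhibitor.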"}}, "note": "The source made the active and inactive calls. No cut-off for these calls is given here."}
{"smiles": "O=C(c1cccc2ccccc12)N1c2ccccc2Sc2ccccc21", "values": [{"measurement": "Ki", "setting": "Cholinesterase", "result": 88, "unit": "nM"}, {"measurement": "Activity", "setting": "[1]", "result": "inactive"}]}
{"smiles": "O=C(c1cccc(Br)c1)N1c2ccccc2Sc2ccccc21", "values": [{"measurement": "Ki", "setting": "Cholinesterase", "result": 600, "unit": "nM"}, {"measurement": "Activity", "setting": "[1]", "result": "inactive"}]}
{"smiles": "O=C(/C=C/c1ccccc1)N1c2ccccc2Sc2ccccc21", "values": [{"measurement": "Ki", "setting": "Cholinesterase", "result": 2700, "unit": "nM"}, {"measurement": "Activity", "setting": "[1]", "result": "inactive"}]}
{"smiles": "O=C(c1ccc2ccccc2c1)N1c2ccccc2Sc2ccccc21", "values": [{"measurement": "Ki", "setting": "Cholinesterase", "result": 470, "unit": "nM"}, {"measurement": "Activity", "setting": "[1]", "result": "inactive"}]}
{"smiles": "O=C(c1ccc([N+](=O)[O-])cc1)N1c2ccccc2Sc2ccccc21", "values": [{"measurement": "Ki", "setting": "Cholinesterase", "result": 820, "unit": "nM"}, {"measurement": "Activity", "setting": "[1]", "result": "inactive"}]}
{"smiles": "CCC(C(=O)N1c2ccccc2Sc2ccccc21)c1ccccc1", "note": "(stereo not drawn)", "values": [{"measurement": "Ki", "setting": "Cholinesterase", "result": 400, "unit": "nM"}, {"measurement": "Activity", "setting": "[1]", "result": "inactive"}]}
{"smiles": "CC(C(=O)N1c2ccccc2Sc2ccccc21)c1ccccc1", "note": "(stereo not drawn)", "values": [{"measurement": "Ki", "setting": "Cholinesterase", "result": 560, "unit": "nM"}, {"measurement": "Activity", "setting": "[1]", "result": "inactive"}]}
{"smiles": "O=C(Cc1ccc(-c2ccccc2)cc1)N1c2ccccc2Sc2ccccc21", "values": [{"measurement": "Ki", "setting": "Cholinesterase", "result": 1700, "unit": "nM"}, {"measurement": "Activity", "setting": "[1]", "result": "inactive"}]}
{"smiles": "COc1ccc(C(=O)N2c3ccccc3Sc3ccccc32)cc1", "values": [{"measurement": "Ki", "setting": "Cholinesterase", "result": 1500, "unit": "nM"}, {"measurement": "Activity", "setting": "[1]", "result": "inactive"}]}
{"smiles": "O=C(c1ccc(-c2ccccc2)cc1)N1c2ccccc2Sc2ccccc21", "values": [{"measurement": "Activity", "setting": "[1]", "result": "inactive"}]}
{"smiles": "O=C(Cc1ccc2ccccc2c1)N1c2ccccc2Sc2ccccc21", "values": [{"measurement": "Ki", "setting": "Cholinesterase", "result": 28, "unit": "nM"}, {"measurement": "Activity", "setting": "[1]", "result": "inactive"}]}
{"smiles": "Cc1cccc(C(=O)N2c3ccccc3Sc3ccccc32)c1", "values": [{"measurement": "Ki", "setting": "Cholinesterase", "result": 1900, "unit": "nM"}, {"measurement": "Activity", "setting": "[1]", "result": "inactive"}]}
{"smiles": "O=C(Cc1ccccc1)N1c2ccccc2Sc2ccccc21", "values": [{"measurement": "Ki", "setting": "Cholinesterase", "result": 610, "unit": "nM"}, {"measurement": "Activity", "setting": "[1]", "result": "inactive"}]}
{"smiles": "CC(C)(C)c1ccc(C(=O)N2c3ccccc3Sc3ccccc32)cc1", "values": [{"measurement": "Activity", "setting": "[1]", "result": "inactive"}]}
{"smiles": "O=C(c1c2ccccc2cc2ccccc12)N1c2ccccc2Sc2ccccc21", "values": [{"measurement": "Ki", "setting": "Cholinesterase", "result": 3.5, "unit": "nM"}, {"measurement": "Activity", "setting": "[1]", "result": "inactive"}]}
{"smiles": "O=C(C(=O)N1c2ccccc2Sc2ccccc21)N1c2ccccc2Sc2ccccc21", "values": [{"measurement": "Ki", "setting": "Cholinesterase", "result": 220, "unit": "nM"}, {"measurement": "Activity", "setting": "[1]", "result": "inactive"}]}
{"smiles": "O=C(Cc1cccc2ccccc12)N1c2ccccc2Sc2ccccc21", "values": [{"measurement": "Ki", "setting": "Cholinesterase", "result": 90, "unit": "nM"}, {"measurement": "Activity", "setting": "[1]", "result": "inactive"}]}
{"smiles": "CC(=O)Oc1ccc(C(=O)N2c3ccccc3Sc3ccccc32)cc1", "values": [{"measurement": "Ki", "setting": "Cholinesterase", "result": 23000, "unit": "nM"}, {"measurement": "Activity", "setting": "[1]", "result": "inactive"}]}
{"smiles": "Cc1ccc(C(=O)N2c3ccccc3Sc3ccccc32)cc1", "values": [{"measurement": "Ki", "setting": "Cholinesterase", "result": 2500, "unit": "nM"}, {"measurement": "Activity", "setting": "[1]", "result": "inactive"}]}
{"smiles": "Cc1ccccc1C(=O)N1c2ccccc2Sc2ccccc21", "values": [{"measurement": "Ki", "setting": "Cholinesterase", "result": 3100, "unit": "nM"}, {"measurement": "Activity", "setting": "[1]", "result": "inactive"}]}
{"smiles": "O=C(CCCc1ccccc1)N1c2ccccc2Sc2ccccc21", "values": [{"measurement": "Ki", "setting": "Cholinesterase", "result": 220, "unit": "nM"}, {"measurement": "Activity", "setting": "[1]", "result": "inactive"}]}
{"smiles": "O=C(c1ccc(Br)cc1)N1c2ccccc2Sc2ccccc21", "values": [{"measurement": "Ki", "setting": "Cholinesterase", "result": 1300, "unit": "nM"}, {"measurement": "Activity", "setting": "[1]", "result": "inactive"}]}
{"smiles": "O=C(CCc1ccccc1)N1c2ccccc2Sc2ccccc21", "values": [{"measurement": "Ki", "setting": "Cholinesterase", "result": 6200, "unit": "nM"}, {"measurement": "Activity", "setting": "[1]", "result": "inactive"}]}
{"smiles": "CC(CC(=O)N1c2ccccc2Sc2ccccc21)c1ccccc1", "note": "(stereo not drawn)", "values": [{"measurement": "Ki", "setting": "Cholinesterase", "result": 1700, "unit": "nM"}, {"measurement": "Activity", "setting": "[1]", "result": "inactive"}]}
{"smiles": "O=C(c1ccccc1)N1c2ccccc2Sc2ccccc21", "values": [{"measurement": "Ki", "setting": "Cholinesterase", "result": 5800, "unit": "nM"}, {"measurement": "Activity", "setting": "[1]", "result": "inactive"}]}
